Results: ChEMBL document CHEMBL3352726, “Constrained bithiazoles: small molecule correctors of defective ΔF508-CFTR protein trafficking” (J Med Chem, 2014)

Molecular target: Cystic fibrosis transmembrane conductance regulator (Homo sapiens, UniProt P13569, F508DEL)
Assay: Correction of defective trafficking of human deltaF508 mutant CFTR protein expressed in FRT epithelial cells coexpressing YFP-H148Q/I152L protein assessed as iodide influx for 16 to 20 hrs by fluorescence assay
Type: cell-based, Epithelial cell
Conditions: read-out: IC50 (the source's name)
Summary of the method: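 FRT cells stably coexpressing human ΔF508-CFTR and YFP-H148Q/I152L, grown 24 h at 37 °C (5% CO2), then exposed 16–20 h to compound at various concentrations; DMSO vehicle negative control and a bithiazole benzamide positive control. Washed, 20 min in PBS with forskolin 20 μM plus genistein 50 μM. YFP fluorescence (ex 500/em 535 nm) read 2 s baseline, then 12 s after iodide-substituted PBS addition. Influx rate came from exponential fit of final 11.5 s, extrapolated initial slope, normalized to background-subtracted initial fluorescence. EC50/Vmax came from four-parameter logistic fit.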

Cystic fibrosis transmembrane conductance regulator, sequence (P13569 as listed by the source): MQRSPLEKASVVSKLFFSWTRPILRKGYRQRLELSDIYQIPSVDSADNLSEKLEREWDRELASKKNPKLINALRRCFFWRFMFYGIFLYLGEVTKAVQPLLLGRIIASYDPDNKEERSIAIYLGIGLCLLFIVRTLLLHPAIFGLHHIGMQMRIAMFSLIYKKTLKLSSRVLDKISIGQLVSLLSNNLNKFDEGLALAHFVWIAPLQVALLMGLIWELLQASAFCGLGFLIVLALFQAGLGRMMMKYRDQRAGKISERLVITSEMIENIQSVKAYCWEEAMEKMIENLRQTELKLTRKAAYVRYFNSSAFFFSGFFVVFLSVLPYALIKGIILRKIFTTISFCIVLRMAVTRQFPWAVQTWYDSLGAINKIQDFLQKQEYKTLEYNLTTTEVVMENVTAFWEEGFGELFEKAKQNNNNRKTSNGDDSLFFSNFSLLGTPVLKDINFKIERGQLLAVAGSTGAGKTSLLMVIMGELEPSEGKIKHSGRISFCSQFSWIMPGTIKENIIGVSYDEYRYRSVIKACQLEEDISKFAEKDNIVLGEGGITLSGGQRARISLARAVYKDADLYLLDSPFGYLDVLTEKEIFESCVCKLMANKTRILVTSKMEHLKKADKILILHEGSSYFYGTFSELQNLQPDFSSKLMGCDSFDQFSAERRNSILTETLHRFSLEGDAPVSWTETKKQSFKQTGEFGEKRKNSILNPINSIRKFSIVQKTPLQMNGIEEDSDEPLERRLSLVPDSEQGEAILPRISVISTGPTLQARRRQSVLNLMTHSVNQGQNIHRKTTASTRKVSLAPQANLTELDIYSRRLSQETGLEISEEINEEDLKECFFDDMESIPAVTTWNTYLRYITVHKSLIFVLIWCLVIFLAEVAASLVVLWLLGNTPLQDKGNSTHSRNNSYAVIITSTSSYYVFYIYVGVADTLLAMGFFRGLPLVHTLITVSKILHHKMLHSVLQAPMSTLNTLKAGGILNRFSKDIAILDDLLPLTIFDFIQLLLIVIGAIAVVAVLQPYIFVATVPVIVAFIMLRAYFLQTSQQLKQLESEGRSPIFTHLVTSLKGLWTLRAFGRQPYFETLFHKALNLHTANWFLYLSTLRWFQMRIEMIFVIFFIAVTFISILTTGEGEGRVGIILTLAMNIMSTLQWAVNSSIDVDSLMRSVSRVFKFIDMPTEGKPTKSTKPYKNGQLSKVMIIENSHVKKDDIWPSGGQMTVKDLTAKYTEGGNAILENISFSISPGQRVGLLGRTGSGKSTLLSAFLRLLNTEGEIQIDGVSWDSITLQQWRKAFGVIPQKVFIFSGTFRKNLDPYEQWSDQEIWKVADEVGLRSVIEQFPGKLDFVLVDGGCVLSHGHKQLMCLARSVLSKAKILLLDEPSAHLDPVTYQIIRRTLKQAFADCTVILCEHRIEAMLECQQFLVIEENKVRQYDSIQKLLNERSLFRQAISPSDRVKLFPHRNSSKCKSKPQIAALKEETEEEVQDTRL

| Structure (SMILES) | EC50 [µM] |
| --- | --- |
| COc1ccc(Cl)cc1Nc1nc(-c2sc(NC(=O)c3ccccc3)nc2C)cs1 | 6 |
| COc1ccc(Cl)cc1Nc1nc2c(s1)CCCc1nc(N)sc1-2 | 11 |
| COc1ccc(Cl)cc1Nc1nc2c(s1)CCCc1nc(NC(=O)C3CC3)sc1-2 | 8.9 |
| COc1ccc(Cl)cc1Nc1nc2c(s1)CCCc1nc(NC(=O)C(C)C)sc1-2 | 5.8 |
| CCC(C)C(=O)Nc1nc2c(s1)-c1nc(Nc3cc(Cl)ccc3OC)sc1CCC2 (stereo not drawn) | 6.6 |
| COC(=O)CCC(=O)Nc1nc2c(s1)-c1nc(Nc3cc(Cl)ccc3OC)sc1CCC2 | 8.8 |
| COc1ccc(Cl)cc1Nc1nc2c(s1)CCCCc1nc(N)sc1-2 | 9.2 |
| COc1ccc(Cl)cc1Nc1nc2c(s1)CCCCc1nc(NC(=O)C(C)C)sc1-2 | 8.7 |
| COC(=O)CCC(=O)Nc1nc2c(s1)-c1nc(Nc3cc(Cl)ccc3OC)sc1CCCC2 | 8.3 |
| COc1ccc(Cl)cc1Nc1nc2c(s1)CCCCc1nc(NC(=O)c3ccno3)sc1-2 | 6.6 |
| CN(C)c1ccc(Cl)cc1Nc1nc2c(s1)CCCc1nc(NC(=O)C(C)(C)C)sc1-2 | 6.9 |
| Cc1cccnc1Nc1nc2c(s1)CCCc1nc(NC(=O)C(C)(C)C)sc1-2 | 7.2 |
| CN(C)c1cccc(Nc2nc3c(s2)CCCCc2nc(NC(=O)C(C)(C)C)sc2-3)c1 | 5.2 |

The next lines start with the values.

| EC50 [µM] | Structure (SMILES) |
| --- | --- |
| 4.8 | COc1ccc(Cl)cc1Nc1nc2c(s1)CCCc1nc(NC(=O)c3ccno3)sc1-2 |
| 4.1 | COc1ccc(Cl)cc1Nc1nc2c(s1)CCCCc1nc(NC(=O)C(C)(C)C)sc1-2 |
| 4.5 | COc1ccc(Cl)cc1Nc1nc2c(s1)CCCCc1nc(NC(=O)C3CC3)sc1-2 |
| 2.9 | CCC(C)C(=O)Nc1nc2c(s1)-c1nc(Nc3cc(Cl)ccc3OC)sc1CCCC2 (stereo not drawn) |
| 2.2 | CN(C)c1cccc(Nc2nc3c(s2)CCCc2nc(NC(=O)C(C)(C)C)sc2-3)c1 |
| 3.6 | COc1ccc([N+](=O)[O-])cc1Nc1nc2c(s1)CCCc1nc(NC(=O)C(C)(C)C)sc1-2 |
| 2.1 | CN(C)c1ccc(Cl)cc1Nc1nc2c(s1)CCCCc1nc(NC(=O)C(C)(C)C)sc1-2 |
| 5.2 | Cc1cccnc1Nc1nc2c(s1)CCCCc1nc(NC(=O)C(C)(C)C)sc1-2 |
| 0.9 | COc1ccc([N+](=O)[O-])cc1Nc1nc2c(s1)CCCCc1nc(NC(=O)C(C)(C)C)sc1-2 |
| 2.3 | COc1ccc(Cl)cc1Nc1nc2c(s1)CCCc1nc(NC(=O)C(C)(C)C)sc1-2 |
